VIM-2 inh: inhibitors of Pseudomonas aeruginosa VIM-2 metallo-beta-lactamase; purified VIM-2, nitrocefin hydrolysis, epi-absorbance fluorescence; inhibition, % at 5.6 µM; 290,000 compounds, 0.89% hits; AID 1527;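 active = inhibition above the mean of all tested compounds plus 3 SD, cutoff set per screening run, cut at about 7.5% in these data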;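 note: red hydrolysis product quenches plate fluorescence so inhibitors raise well fluorescence; 0% = enzyme with DMSO and 100% = DMSO without enzyme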
MEKK2wt PB1 HTS: raises or lowers MEK5 binding to wildtype human MEKK2 PB1 domain; Q9Y2U5; bead flow cytometry, Alexa488-MEK5 binding to MEKK2 WT; actives lie on both sides; binding response (% of control), % at 10 µM; 290,000 compounds, 1.1% hits; AID 1531; in the data active = binding response below about 67% or above about 130%
IMP-1 inh: inhibitors of Pseudomonas aeruginosa IMP-1 metallo-beta-lactamase | purified IMP-1, nitrocefin hydrolysis, epi-absorbance fluorescence | inhibition, % at 5.6 µM | 290,000 compounds, 0.45% hits;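 active = inhibition above the mean plus 3 SD of all compounds in the same screening run, cut at about 4.5% in these data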;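 note: 0% = IMP-1 with DMSO and 100% = DMSO wells lacking enzyme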
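assay system = purified recombinant IMP-1 metallo-beta-lactamase enzyme | schedule = 15 min preincubation plus 25 min reaction at 25 °C | signal = Epi-absorbance fluorescence, 480 nm excitation, 530 nm emission | read-out basis = percent inhibition from optical density relative to buffer-blank wells | controls = IMP-1 with DMSO as 0%, enzyme-free DMSO as 100%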
MEKK2mut PB1 HTS: signal of MEK5 binding to mutant human MEKK2 PB1 domain | percent response, % at 10 µM | AID 1530 | 290,000 compounds, 0.35% hits | bead flow cytometry, Alexa488-MEK5 binding to MEKK2 mutant; in the data active = percent response above about 24%, passing the limit was not always enough
MEKK3 PB1 HTS: MEKK3-MEK5 PB1 interaction, increase or decrease. Q99759. bead-based flow cytometry, Alexa488-MEK5 binding to MEKK3; actives lie on both sides; 0 = blocked by unlabeled MEK5, 100 = vehicle. binding response (% of control), % at 10 µM. 290,000 compounds, 1.4% hits. AID 1529;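 active = binding response more than 3 SD above or below the average of its plate-row segment, actives on both sides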;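 note: Alexa488 bead fluorescence after subtracting the streptavidin-only scavenger bead signal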
Target sequence (Q99759 whole entry, looked up): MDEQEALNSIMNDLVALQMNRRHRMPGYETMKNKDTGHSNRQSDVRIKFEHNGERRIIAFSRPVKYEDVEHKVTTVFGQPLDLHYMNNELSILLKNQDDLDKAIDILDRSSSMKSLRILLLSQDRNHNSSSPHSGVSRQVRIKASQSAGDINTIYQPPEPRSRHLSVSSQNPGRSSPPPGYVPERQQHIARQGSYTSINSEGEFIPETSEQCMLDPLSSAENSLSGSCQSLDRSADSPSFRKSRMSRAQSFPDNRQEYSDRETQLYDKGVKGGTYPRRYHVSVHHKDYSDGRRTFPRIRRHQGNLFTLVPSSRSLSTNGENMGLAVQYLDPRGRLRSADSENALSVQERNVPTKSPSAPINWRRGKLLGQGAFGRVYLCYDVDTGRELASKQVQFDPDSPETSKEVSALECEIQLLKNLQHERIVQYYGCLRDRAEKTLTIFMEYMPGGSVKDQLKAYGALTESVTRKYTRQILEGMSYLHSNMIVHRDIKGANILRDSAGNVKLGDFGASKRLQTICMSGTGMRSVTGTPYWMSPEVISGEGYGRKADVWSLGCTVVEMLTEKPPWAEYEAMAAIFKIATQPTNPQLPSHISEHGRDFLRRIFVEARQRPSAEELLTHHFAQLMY
* = called active by the depositor; x = no result shown; [ ] = remark or other dose. Only some compounds are listed: those with a hit (about 3.4% of all), similar ones and a draw of the others.

SMILES	VIM-2 inh	MEKK2wt PB1 HTS	IMP-1 inh	MEKK2mut PB1 HTS	MEKK3 PB1 HTS
Cc1ccc(SCC(=O)NNC(=O)c2ccccc2)c(C)c1	-1.9	97.0	-1.4	3.0	101.0
O=C(OCCN1CCOCC1)c1ccccc1	0.9	109.0	1.8	4.0	105.0
COc1cccc(/C=C2\SC(=S)N(CCC(=O)NC3C=CS(=O)(=O)C3)C2=O)c1 (stereo not drawn)	-0.2	100.0	8.2*	0.0	101.0
COc1ccc(CCn2c(=N)c(C(=O)NC3CCCC3)cc3c(=O)n4ccccc4nc32)cc1OC	10.1*	100.0	-1.7	0.0	100.0
CC(CC1C(C#N)=C(N)SC(N)=C1C#N)c1ccccc1 (stereo not drawn)	-1.9	95.0	5.1*	-6.0	89.0
Cc1ccc(S(=O)(=O)N2CCCC(C(=O)NCCc3ccccc3)C2)cc1 (stereo not drawn)	-2.3	104.0	-0.1	2.0	103.0
COc1cc2c(cc1/C=C/C(=O)O)OC(C)C2 (stereo not drawn)	3.7	89.0	9.2*	-13.0	83.0
CC1CCCC(C)N1C(=O)c1ccc2c(c1)S(=O)(=O)c1ccccc1C2=O (stereo not drawn)	2.0	-12.0*[inhibitor]	1.1	-26.0	0.0*[inhibitor]
COc1ccc(N(CC(=O)Nc2cc(C)ccc2C)S(=O)(=O)c2c(C)noc2C)cc1	-2.8	99.0	-1.9	6.0	105.0
CCOC(=O)C1CCCN(C(=O)Cc2c(C(=O)O)[nH]c3ccccc23)C1 (stereo not drawn)	-1.4	99.0	-1.6	4.0	105.0
O=C(O)C1Nc2c(Cl)cc(Cl)cc2C2C=CCC12 (stereo not drawn)	4.4	96.0	-0.4	-1.0	94.0
Cc1ccc(CCN2CC(C(=O)NCCCN3CCC(C)CC3)CC2=O)cc1 (stereo not drawn)	3.0	100.0	-1.3	-2.0	94.0
OC1=C(O)c2nc3ccccc3nc21	-1.3	97.0	-2.1	2.0	90.0
Cc1ccc(O)c(Nc2c3ccccc3nc3ccccc23)c1	9.2*	119.0	-2.5	18.0	102.0
COC(=O)c1cccnc1NC(=S)NNC(=O)c1ccccc1	-6.0	94.0	11.2*	-4.0	96.0
Cn1c(C(=O)NC2CC2)cc2c(=O)n(C)c3ccccc3c21	17.0*	98.0	-0.5	-2.0	96.0
COc1ccc2ccccc2c1C1CC(=O)N2CN(C)CSC2=C1C#N (stereo not drawn)	-0.1	90.0	-1.0	0.0	100.0
COC(=O)c1[nH]c2ccc(C)cc2c1NC(=O)CCN1CCN(C2CCCCC2)CC1	-3.4	100.0	-0.8	0.0	100.0
CC(CN1CCCC1)OC(=O)C(c1ccccc1)c1ccccc1 (stereo not drawn)	1.4	110.0	-2.1	3.0	104.0
Cc1c(OCC(=O)NCc2ccccn2)ccc2c(-c3ccccc3)cc(=O)oc12	-2.7	104.0	-2.5	2.0	103.0
S=c1nc(C2CC2)[nH]c2ccccc12	10.7*	97.0	-3.1	0.0	98.0
CCN(CC)c1ccc(/C=C/C(=O)C2C(=O)C=C(C)OC2=O)cc1 (stereo not drawn)	7.0	72.0	7.4*	61.0*	108.0
Cn1c2ccc(F)cc2c2nc3ccccc3nc21	7.9*	104.0	-3.1	14.0	103.0
CCOC(=O)c1c(NC(=O)Cc2ccccc2)sc2c1CC(C)(C)NC2(C)C	-1.0	120.0	-2.6	6.0	104.0
Cc1cccc(C)c1NC(=O)C1c2cccc[n+]2CC(=O)N1Cc1ccc2c(c1)OCO2 (stereo not drawn)	-2.7	50.0*	-2.0	44.0	99.0
SMILES	VIM-2 inh	MEKK2wt PB1 HTS	IMP-1 inh	MEKK2mut PB1 HTS	MEKK3 PB1 HTS
Cc1ccc(NC(=O)CNCc2ccccc2Cl)cc1S(=O)(=O)N(C)C	0.1	107.0	36.6*	4.0	102.0
CC(=O)Nc1nc(=O)c2ccccc2s1	6.2	91.0	-1.9	-6.0	93.0
N=C1C(c2nc(-c3ccc(Cl)cc3)cs2)=C(O)CN1CCCN1CCOCC1	13.9*	119.0	-2.5	9.0	96.0
O=C(COC(=O)CCC(=O)c1cccs1)NC(=O)c1ccc(OC(F)F)cc1	-2.2	98.0	4.8*	-1.0	103.0
Clc1cccc(-c2ccc(CNCc3ccccn3)o2)c1	11.3*	115.0	-6.3	22.0	108.0
O=C(O)CN1C(=O)c2cccc(Oc3ccc(Cl)cc3)c2C1=O	-0.3	112.0	11.8*	4.0	105.0
CC(=O)c1ccc(NC(=O)c2ccc(NC(=O)c3ccco3)cc2)cc1	3.5	95.0	18.8*	-6.0	98.0
Cc1ccc(C(=O)c2cc([N+](=O)[O-])ccc2N2CCOCC2)cc1C	-0.4	111.0	-1.1	1.0	144.0*
CC(Sc1nc2ccc(C(=O)c3ccccc3)cc2[nH]1)C(=O)O (stereo not drawn)	-3.5	105.0	-2.5	3.0	106.0
Fc1cccc(CSc2nnc3c(n2)[nH]c2ccccc23)c1	-1.0	99.0	-0.9	0.0	98.0
O=C(NC(=O)c1ccc(F)cc1)Nc1nc(-c2cccs2)cc(C(F)(F)F)n1	0.1	76.0	-0.9	-8.0	66.0
O=C(/C=C/c1ccccc1)NC(=S)Nc1ccc(CN2CCOCC2)cc1	-1.7	110.0	-3.1	1.0	86.0
CCOC(=O)c1ccccc1N/C=C1\CCCC1=O	12.1*	95.0	-1.7	-1.0	101.0
Cc1ccc(C(=O)NCCN(C)C)cc1C	-3.2	101.0	5.4*	0.0	97.0
O=c1c2ccccc2oc2ccc(NCCCn3ccnc3)cc12	11.0*	98.0	-3.5	1.0	100.0
Cc1cc(OCC(=O)NCc2ccccn2)c2c(C)c(C)c(=O)oc2c1	9.0*	98.0	-0.3	-5.0	99.0
CCN(CC)CCNC(=O)C1CCN(S(=O)(=O)c2c(C)noc2/C=C/c2ccccc2F)CC1	2.2	136.0*	-1.6	11.0	107.0
O=C(Nc1ccccc1)Nc1n[nH]c2nnc(-c3ccccc3)c(-c3ccccc3)c12	0.3	99.0	20.9*	3.0	102.0
CCN1CCN(CC(=O)NC2CCCC2)C(=O)C1=O	-0.2	99.0	-0.4	9.0	99.0
COc1ccc(S(=O)(=O)Nc2ccc(F)c(F)c2)cc1Cl	0.3	111.0	4.6*	10.0	111.0
CN(C)S(=O)(=O)c1cccc(C(=O)Nc2ccccc2)c1	0.3	90.0	0.5	-15.0	85.0
Cc1ccc2[nH]c(=O)c3cc(C(=O)N(CCCOC(C)C)Cc4ccco4)sc3c2c1	8.1*	108.0	-3.0	5.0	107.0
C=CCNC(=O)/C(C#N)=C/c1ccccc1[N+](=O)[O-]	-2.2	4.0*	-1.5	19.0	98.0
CC(=O)NC1(C(=O)O)CCCC1	-1.8	103.0	-0.9	-5.0	102.0
Cc1ccccc1NC(=O)c1ccc(Cn2cc([N+](=O)[O-])cn2)o1	-2.3	95.0	-1.8	-2.0	111.0

Screens deposited in PubChem BioAssay by several laboratories.
